Laboratory results as given in ChEMBL document CHEMBL4622968, “Discovery of [1,2,4]triazolo[4,3-a]pyridines as potent Smoothened inhibitors targeting the Hedgehog pathway with improved antitumor activity in vivo” (Bioorg Med Chem, 2020).
pIC50, pKd: −log10 of the molar value. The source made the active and inactive calls. The rule behind the calls is not given here.

Legend:
[1] = tested on: T47D; test: Antiproliferation activity against human T47D cells assessed as reduction in cell viability incubated for 72 hr by MTT assay; type: functional, cell-based
In short: (§1)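 MTT assay. Cells were plated overnight and exposed to a range of concentrations for 72 h. MTT was then added for 4 h and absorbance read at 570 nm. Inhibition% = [(control − compound)/(control − blank)] × 100. IC50 was fitted from the curves. Mean ± S.D. of 3–5 separate experiments. RPMI 1640 + 10% FBS; MCF10A in DMEM/F12 with 5% horse serum, EGF, hydrocortisone, insulin and cholera toxin.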

[2] = Inhibition of hedgehog pathway in mouse NIH/3T3 cells harboring GRE-Luc assessed as inhibition of SAG-induced Hh signaling pathway by dual luciferase reporter gene assay; type: cell-based; conditions: NIH3T3
In short: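 NIH3T3 cells co-transfected with 8×3' Gli-BS-delta51-Luc II firefly reporter and pRL-TK Renilla plasmid; after 24 h treated with compounds plus SAG (pathway activator). Gli luciferase normalized to Renilla (dual-luciferase read-out); IC50 = concentration halving normalized signal; mean ± S.D. of 3–5 separate experiments.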

[3] = tested on: MDA-MB-468; test: Antiproliferation activity against human MDA-MB-468 cells assessed as reduction in cell viability incubated for 72 hr by MTT assay; type: functional, cell-based; conditions: MDA-MB-468, 72 h; in short: as §1
[4] = tested on: A549; test: Antiproliferation activity against human A549 cells assessed as reduction in cell viability incubated for 72 hrs by MTT assay; type: functional, cell-based; conditions: A549, 72 h; in short: as §1
[5] = tested on: U-251; test: Antiproliferation activity against human U251 cells assessed as reduction in cell viability incubated for 72 hrs by MTT assay; type: functional, cell-based; conditions: U-251, 72 h; in short: as §1
[6] = tested on: MDA-MB-468; test: Induction of cell cycle arrest in human MDA-MB-468 cells assessed as cell accumulation at G2/M phase at 28 uM incubated for 48 hrs by propidium iodide staining-based flow cytometric analysis (reference value: 26.66 %); type: functional
In short: (§2)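 Cells were seeded at 1.2×10^5 per well and treated for 48 h (MDA-MB-468: 14, 28, 56 μM). Cells were fixed in 75% ethanol at −20 °C overnight, stained with PI and analysed by flow cytometry. Mean ± S.D. of three independent experiments versus DMSO.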

[7] = tested on: MDA-MB-468; test: Induction of cell cycle arrest in human MDA-MB-468 cells assessed as cell accumulation at G0/G1 phase at 56 uM incubated for 48 hrs by propidium iodide staining-based flow cytometric analysis (reference value: 38.94 %); type: functional; in short: as §2
[8] = tested on: MDA-MB-468; test: Induction of cell cycle arrest in human MDA-MB-468 cells assessed as cell accumulation at S phase at 56 uM incubated for 48 hrs by propidium iodide staining-based flow cytometric analysis (reference value: 34.20 %); type: functional; in short: as §2
[9] = tested on: MDA-MB-468; test: Induction of apoptosis in human MDA-MB-468 cells assessed as increase in apoptosis incubated for 48 hrs by annexin-V-FITC/PI staining based flow cytometric method; type: functional, cell-based
[10] = tested on: MDA-MB-231; test: Induction of apoptosis in human MDA-MB-231 cells assessed as increase in apoptosis incubated for 48 hrs by annexin-V-FITC/PI staining based flow cytometric method; type: functional, cell-based
[11] = tested on: MDA-MB-468; test: Induction of apoptosis in human MDA-MB-468 cells assessed as necrotic cells at 14 uM incubated for 48 hrs by annexin-V-FITC staining based flow cytometric method (reference value: 1.52 %); type: functional
[12] = tested on: MDA-MB-468; test: Induction of apoptosis in human MDA-MB-468 cells assessed as live cells at 14 uM incubated for 48 hrs by annexin-V-FITC staining based flow cytometric method (reference value: 98.5 %); type: functional
[13] = tested on: MDA-MB-468; test: Induction of apoptosis in human MDA-MB-468 cells assessed as early apoptotic cells at 14 uM incubated for 48 hrs by annexin-V-FITC staining based flow cytometric method (reference value: 2.00 %); type: functional
[14] = tested on: MDA-MB-468; test: Induction of apoptosis in human MDA-MB-468 cells assessed as necrotic cells at 28 uM incubated for 48 hrs by annexin-V-FITC staining based flow cytometric method (reference value: 1.52 %); type: functional
[15] = tested on: MDA-MB-468; test: Induction of apoptosis in human MDA-MB-468 cells assessed as late apoptotic cells at 56 uM incubated for 48 hrs by annexin-V-FITC staining based flow cytometric method (reference value: 0.99 %); type: functional
[16] = biological target: T1, Protein smoothened (Homo sapiens, UniProt Q99835); test: Binding affinity to recombinant human Smo receptor assessed as association rate constant by SPR analysis
In short: (§3)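 Surface plasmon resonance with recombinant Smo protein, run in PBS at a flow rate of 2 μL/s and 4 °C. Analytes were injected at 2.5, 5 and 10 μM. The chip was regenerated with 0.5% SDS:glycine-HCl pH 2.0 (1:1). ka, kd, Rmax, KA and KD came from a global fit of the sensorgrams.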

[17] = tested on: MDA-MB-468; test: Induction of apoptosis in human MDA-MB-468 cells assessed as early apoptotic cells at 56 uM incubated for 48 hrs by annexin-V-FITC staining based flow cytometric method (reference value: 2.00 %); type: functional
[18] = biological target: T1, Protein smoothened; test: Binding affinity to recombinant human Smo receptor assessed as dissociation rate constant by SPR analysis; in short: as §3
[19] = biological target: T1, Protein smoothened; test: Binding affinity to recombinant human Smo receptor assessed as association constant at equilibrium by SPR analysis
[20] = biological target: T1, Protein smoothened; test: Binding affinity to recombinant human Smo receptor assessed as dissociation constant at equilibrium by SPR analysis
[21] = tested on: MDA-MB-231; test: Induction of apoptosis in human MDA-MB-231 cells assessed as increase in Bax protein expression level incubated for 1 hr by Western blot analysis; type: functional, cell-based
[22] = tested on: MDA-MB-468; test: Inhibition of hedgehog pathway in human MDA-MB-468 cells assessed as decrease in Smo protein levels in cilia at 28 uM incubated for 24 hrs by immunostaining based confocal microscopic analysis; type: cell-based
In short: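 MDA-MB-468 cells were treated at 28 μM for 24 h with or without SAG. Cilia were immunostained for acetylated α-tubulin and Smo and imaged by confocal microscopy. Comparisons were made against DMSO and against SAG alone.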

[23] = Acute toxicity in Kunming mouse assessed as mortality at 3453 mg/kg, ig observed for 14 days relative to control; type: organism-based; conditions: in vivo, po, read-out: Activity
In short: (§4)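 Kunming mice, groups of 5 female and 5 male per dose, dosed once by gavage at graded doses; mortality recorded over 14 days as dead/treated and percent. LD50 derived by improved Karber's method: LD50 = lg^-1[xm − i(ΣP − 0.5)], xm log of maximal dose, i log ratio of neighbouring doses; 95% confidence intervals given.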

[24] = Acute toxicity in Kunming mouse assessed as mortality at 3965 mg/kg, ig observed for 14 days relative to control; type: organism-based; conditions: in vivo, po, read-out: Activity; in short: as §4
[25] = Acute toxicity in Kunming mouse assessed as lethality through intragastric administration observed for 14 days; conditions: in vivo, po; in short: as §4
[26] = tested on: MDA-MB-468; test: Antitumour activity against human MDA-MB-468 cells xenografted in BALB/c mouse assessed as reduction in tumour volume at 80 mg/kg, ig measured every 2 days for 21 days relative to control; type: functional; set-up: scale not given: the % may be the effect or the level left
In short: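 Female BALB/c nude mice, 6–8 weeks old, were given subcutaneous flank injections of 1.0×10^7 MDA-MB-468 cells in 0.2 ml PBS. At 100 mm³ tumours they were randomized, five per group. Daily gavage in saline with 0.1% Tween 80 at 80 or 100 mg/kg, or vehicle alone. Tumour volume measured every 2 days and body weight daily. Tumours excised and weighed at day 21.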

T1 sequence (Q99835 whole entry): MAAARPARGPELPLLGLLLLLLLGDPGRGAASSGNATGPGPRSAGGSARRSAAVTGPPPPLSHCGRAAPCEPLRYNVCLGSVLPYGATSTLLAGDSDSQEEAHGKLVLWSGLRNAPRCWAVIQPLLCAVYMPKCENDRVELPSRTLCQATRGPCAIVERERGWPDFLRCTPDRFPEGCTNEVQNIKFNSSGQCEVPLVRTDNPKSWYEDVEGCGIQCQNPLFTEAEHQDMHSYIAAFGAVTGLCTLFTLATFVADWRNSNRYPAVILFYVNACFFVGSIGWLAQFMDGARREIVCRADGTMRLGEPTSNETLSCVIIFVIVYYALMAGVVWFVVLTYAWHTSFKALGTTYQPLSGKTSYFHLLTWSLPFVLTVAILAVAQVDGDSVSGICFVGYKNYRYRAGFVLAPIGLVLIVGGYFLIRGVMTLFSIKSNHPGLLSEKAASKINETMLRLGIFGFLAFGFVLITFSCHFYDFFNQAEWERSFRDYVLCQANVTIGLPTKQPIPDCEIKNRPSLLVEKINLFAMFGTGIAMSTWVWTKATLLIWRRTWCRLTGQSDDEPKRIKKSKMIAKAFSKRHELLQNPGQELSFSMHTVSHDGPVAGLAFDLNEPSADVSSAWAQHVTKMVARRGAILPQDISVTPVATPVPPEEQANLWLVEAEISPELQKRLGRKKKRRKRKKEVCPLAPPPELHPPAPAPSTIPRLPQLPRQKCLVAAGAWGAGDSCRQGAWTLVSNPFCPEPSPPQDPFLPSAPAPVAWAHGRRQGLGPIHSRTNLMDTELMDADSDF

## O=C(Nc1ccc(Cl)c(-c2nnc3c(Cl)cccn23)c1)c1ccc(Cl)nc1Cl
[1]
  pIC50: 4.37
[2]
  pIC50: 7.05
[3]
  pIC50: 4.54
[4]
  pIC50: 4.19
[5]
  pIC50: 4.07
[6]
  Activity: 39.75%
[7]
  Activity: 29%
[8]
  Activity: 44%
[9]
  Activity: Dose-dependent effect
[10]
  Activity: Dose-dependent effect
[11]
  Activity: 9.4%
[12]
  Activity: 74.84%
[13]
  Activity: 8.63%
[14]
  Activity: 9.86%
[15]
  Activity: 24.1%
[16]
  Ka: 360 M⁻¹ s⁻¹
[17]
  Activity: 6.53%
[18]
  Kdiss: 0.00375 ×10⁻³ /s
[19]
  KA: 9.71 ×10⁷ /M
[20]
  pKd: 7.99
[21]
  Activity: Active
[22]
  inhibition: Active
[23]
  mortality at 336 h: 30%
[24]
  mortality at 336 h: 50%
[25]
  LD50 at 336 h: 3880 mg/kg
[26]
  Activity: 64.97%
